Laboratory results from ChEMBL document CHEMBL3352352, “Structure-Based Drug Design of Novel, Potent, and Selective Azabenzimidazoles (ABI) as ATR Inhibitors” (ACS Med Chem Lett, 2015).
Values after ≈ are worked out from the molar mass of the structure shown. Active and inactive are the calls of the source. The calls are words filed in the database; no cut-off is given here.

Legend:
[1] = biological target: Serine/threonine-protein kinase ATR (Homo sapiens, UniProt Q13535); experiment: Inhibition of human ATR using ATP substrate measured after 3 hrs
Chain of Serine/threonine-protein kinase ATR (Q13535 whole entry): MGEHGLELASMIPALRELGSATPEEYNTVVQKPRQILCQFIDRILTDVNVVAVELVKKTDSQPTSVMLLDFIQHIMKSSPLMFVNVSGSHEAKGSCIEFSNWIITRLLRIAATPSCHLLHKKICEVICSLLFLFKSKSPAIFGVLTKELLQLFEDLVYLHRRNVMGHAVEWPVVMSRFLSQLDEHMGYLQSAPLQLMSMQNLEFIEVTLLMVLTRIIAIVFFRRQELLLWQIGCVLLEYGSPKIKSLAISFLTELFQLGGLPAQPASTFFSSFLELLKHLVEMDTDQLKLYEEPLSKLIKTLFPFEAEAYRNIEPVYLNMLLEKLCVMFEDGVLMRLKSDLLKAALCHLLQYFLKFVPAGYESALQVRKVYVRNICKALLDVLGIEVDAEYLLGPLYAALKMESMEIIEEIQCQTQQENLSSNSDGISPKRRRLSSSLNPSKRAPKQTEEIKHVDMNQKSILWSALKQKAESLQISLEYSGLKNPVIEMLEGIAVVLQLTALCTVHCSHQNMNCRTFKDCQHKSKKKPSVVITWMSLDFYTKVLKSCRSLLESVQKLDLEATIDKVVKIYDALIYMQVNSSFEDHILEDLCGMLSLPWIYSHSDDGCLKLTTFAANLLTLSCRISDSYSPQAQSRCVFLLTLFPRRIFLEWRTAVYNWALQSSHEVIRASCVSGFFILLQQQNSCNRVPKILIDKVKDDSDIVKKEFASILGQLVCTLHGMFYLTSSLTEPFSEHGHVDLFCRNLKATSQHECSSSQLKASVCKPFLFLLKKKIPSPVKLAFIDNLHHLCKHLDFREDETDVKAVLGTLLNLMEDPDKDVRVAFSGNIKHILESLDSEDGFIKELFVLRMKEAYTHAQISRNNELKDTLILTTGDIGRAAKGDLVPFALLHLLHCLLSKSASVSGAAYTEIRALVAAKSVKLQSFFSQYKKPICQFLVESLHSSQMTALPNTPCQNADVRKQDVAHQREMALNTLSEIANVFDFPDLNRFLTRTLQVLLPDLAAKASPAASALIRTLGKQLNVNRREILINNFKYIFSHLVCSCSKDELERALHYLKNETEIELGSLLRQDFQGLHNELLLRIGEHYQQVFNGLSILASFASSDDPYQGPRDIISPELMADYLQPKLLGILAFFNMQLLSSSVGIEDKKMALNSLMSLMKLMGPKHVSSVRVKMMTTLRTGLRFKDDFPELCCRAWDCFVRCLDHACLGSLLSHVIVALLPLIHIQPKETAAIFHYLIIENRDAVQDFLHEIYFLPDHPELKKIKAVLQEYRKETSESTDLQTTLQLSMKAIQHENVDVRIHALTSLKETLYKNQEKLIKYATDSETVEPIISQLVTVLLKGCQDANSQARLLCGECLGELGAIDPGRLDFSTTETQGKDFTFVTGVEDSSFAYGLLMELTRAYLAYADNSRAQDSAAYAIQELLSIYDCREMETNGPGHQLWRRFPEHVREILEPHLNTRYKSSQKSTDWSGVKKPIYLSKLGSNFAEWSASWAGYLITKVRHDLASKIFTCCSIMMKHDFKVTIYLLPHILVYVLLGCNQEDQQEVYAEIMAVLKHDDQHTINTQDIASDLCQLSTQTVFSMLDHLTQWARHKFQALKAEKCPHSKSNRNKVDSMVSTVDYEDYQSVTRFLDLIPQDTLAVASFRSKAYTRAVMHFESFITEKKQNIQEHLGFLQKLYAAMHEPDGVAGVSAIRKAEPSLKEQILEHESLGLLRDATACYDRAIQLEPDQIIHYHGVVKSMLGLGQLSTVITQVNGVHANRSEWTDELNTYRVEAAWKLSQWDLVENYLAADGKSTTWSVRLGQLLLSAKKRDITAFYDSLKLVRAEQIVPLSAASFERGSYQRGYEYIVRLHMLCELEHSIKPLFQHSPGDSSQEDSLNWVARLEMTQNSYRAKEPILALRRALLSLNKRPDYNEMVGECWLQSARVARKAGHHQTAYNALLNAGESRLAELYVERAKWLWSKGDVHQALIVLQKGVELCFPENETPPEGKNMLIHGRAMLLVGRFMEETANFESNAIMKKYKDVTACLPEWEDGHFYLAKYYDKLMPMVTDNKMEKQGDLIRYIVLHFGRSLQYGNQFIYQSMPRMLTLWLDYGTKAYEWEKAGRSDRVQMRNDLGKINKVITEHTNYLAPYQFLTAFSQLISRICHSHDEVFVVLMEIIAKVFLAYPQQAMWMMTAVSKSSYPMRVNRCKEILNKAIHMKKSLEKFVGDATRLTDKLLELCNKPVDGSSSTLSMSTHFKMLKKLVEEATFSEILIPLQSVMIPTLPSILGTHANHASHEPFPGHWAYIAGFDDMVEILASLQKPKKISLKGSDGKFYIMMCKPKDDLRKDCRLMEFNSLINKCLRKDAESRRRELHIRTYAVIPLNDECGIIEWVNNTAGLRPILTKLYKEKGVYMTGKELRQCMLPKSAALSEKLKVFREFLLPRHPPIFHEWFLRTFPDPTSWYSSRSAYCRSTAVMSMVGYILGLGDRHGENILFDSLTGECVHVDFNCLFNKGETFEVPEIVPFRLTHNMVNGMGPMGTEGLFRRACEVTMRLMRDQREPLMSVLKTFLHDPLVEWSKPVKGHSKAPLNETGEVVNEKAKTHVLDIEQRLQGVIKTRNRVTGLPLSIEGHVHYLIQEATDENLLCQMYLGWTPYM

Cytochrome P450 2D6 [2] = biological target: T1, Cytochrome P450 2D6 (Homo sapiens, UniProt P10635); experiment: Time dependent inhibition of CYP2D6 in human liver microsomes; assay type: ADME; conditions: TDE = time-dependent effect
T1 sequence (P10635 whole entry, canonical isoform): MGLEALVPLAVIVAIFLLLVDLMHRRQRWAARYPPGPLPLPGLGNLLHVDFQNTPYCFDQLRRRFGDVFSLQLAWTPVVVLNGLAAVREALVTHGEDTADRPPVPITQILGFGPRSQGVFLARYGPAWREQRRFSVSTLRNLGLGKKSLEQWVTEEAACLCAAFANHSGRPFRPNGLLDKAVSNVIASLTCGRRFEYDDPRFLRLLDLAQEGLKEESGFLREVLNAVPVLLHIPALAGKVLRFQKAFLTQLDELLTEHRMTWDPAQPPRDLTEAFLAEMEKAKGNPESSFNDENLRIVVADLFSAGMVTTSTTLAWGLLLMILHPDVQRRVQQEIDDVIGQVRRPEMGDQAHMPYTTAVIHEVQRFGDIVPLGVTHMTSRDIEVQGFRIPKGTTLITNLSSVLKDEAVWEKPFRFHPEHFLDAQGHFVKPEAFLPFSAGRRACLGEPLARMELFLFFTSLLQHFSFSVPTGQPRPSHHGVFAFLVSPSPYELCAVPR

[3] = biological target: Phosphatidylinositol 4,5-bisphosphate 3-kinase catalytic subunit gamma isoform (Homo sapiens) (UniProt P48736); experiment: Inhibition of PI3Kgamma (unknown origin) at <8 uM
[4] = biological target: Phosphatidylinositol 4,5-bisphosphate 3-kinase catalytic subunit beta isoform (Homo sapiens) (UniProt P42338); experiment: Inhibition of PI3Kbeta (unknown origin) at <8 uM
Cytochrome P450 1A2 [5] = biological target: T2, Cytochrome P450 1A2 (Homo sapiens, UniProt P05177); experiment: Time dependent inhibition of CYP1A2 in human liver microsomes; assay type: ADME; conditions: TDE = time-dependent effect
T2 sequence (P05177 whole entry): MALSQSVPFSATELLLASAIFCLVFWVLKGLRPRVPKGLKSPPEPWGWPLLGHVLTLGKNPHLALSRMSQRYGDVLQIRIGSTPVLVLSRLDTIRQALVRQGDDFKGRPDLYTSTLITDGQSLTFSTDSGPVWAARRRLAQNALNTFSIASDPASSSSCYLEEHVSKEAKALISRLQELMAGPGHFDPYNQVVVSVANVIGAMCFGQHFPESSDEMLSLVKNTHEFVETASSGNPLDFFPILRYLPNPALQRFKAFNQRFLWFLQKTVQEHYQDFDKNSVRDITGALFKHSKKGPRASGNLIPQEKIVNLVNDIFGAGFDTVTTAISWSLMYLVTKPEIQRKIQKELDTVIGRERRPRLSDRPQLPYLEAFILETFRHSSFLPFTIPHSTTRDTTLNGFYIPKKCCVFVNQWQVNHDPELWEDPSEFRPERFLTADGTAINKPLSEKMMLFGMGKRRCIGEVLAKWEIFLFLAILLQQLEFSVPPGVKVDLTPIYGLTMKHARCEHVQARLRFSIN

Cytochrome P450 1A2 [6] = biological target: T2, Cytochrome P450 1A2; experiment: Inhibition of CYP1A2 (unknown origin); assay type: ADME
[7] = Solubility of the compound in PBS buffer at pH 7 by shake flask equilibrium solubility assay
[8] = biological target: Serine/threonine-protein kinase mTOR (Homo sapiens, UniProt P42345); experiment: Inhibition of mTOR (unknown origin)
[9] = Apparent permeability from basolateral to apical side in human Caco2 cells at 10 uM and pH 7.4; conditions: Caco-2, pH 7.4
Cytochrome P450 3A4 = Cytochrome P450 3A4 (Homo sapiens, UniProt P08684); experiment: Inhibition of CYP3A4 (unknown origin); assay type: ADME
[10] = Clearance in Sprague-Dawley rat at 2.5 mg/kg, iv and 5 mg/kg, po; assay type: ADME, organism-based; conditions: in vivo
[11] = biological target: T3, DNA-dependent protein kinase catalytic subunit (Homo sapiens, UniProt P78527); experiment: Inhibition of DNAPK (unknown origin) at 10 uM
[12] = biological target: T4, Phosphatidylinositol 4,5-bisphosphate 3-kinase catalytic subunit alpha isoform (Homo sapiens, UniProt P42336); experiment: Inhibition of PI3Kalpha (unknown origin) at <8 uM
T4 sequence (P42336 whole entry, canonical isoform): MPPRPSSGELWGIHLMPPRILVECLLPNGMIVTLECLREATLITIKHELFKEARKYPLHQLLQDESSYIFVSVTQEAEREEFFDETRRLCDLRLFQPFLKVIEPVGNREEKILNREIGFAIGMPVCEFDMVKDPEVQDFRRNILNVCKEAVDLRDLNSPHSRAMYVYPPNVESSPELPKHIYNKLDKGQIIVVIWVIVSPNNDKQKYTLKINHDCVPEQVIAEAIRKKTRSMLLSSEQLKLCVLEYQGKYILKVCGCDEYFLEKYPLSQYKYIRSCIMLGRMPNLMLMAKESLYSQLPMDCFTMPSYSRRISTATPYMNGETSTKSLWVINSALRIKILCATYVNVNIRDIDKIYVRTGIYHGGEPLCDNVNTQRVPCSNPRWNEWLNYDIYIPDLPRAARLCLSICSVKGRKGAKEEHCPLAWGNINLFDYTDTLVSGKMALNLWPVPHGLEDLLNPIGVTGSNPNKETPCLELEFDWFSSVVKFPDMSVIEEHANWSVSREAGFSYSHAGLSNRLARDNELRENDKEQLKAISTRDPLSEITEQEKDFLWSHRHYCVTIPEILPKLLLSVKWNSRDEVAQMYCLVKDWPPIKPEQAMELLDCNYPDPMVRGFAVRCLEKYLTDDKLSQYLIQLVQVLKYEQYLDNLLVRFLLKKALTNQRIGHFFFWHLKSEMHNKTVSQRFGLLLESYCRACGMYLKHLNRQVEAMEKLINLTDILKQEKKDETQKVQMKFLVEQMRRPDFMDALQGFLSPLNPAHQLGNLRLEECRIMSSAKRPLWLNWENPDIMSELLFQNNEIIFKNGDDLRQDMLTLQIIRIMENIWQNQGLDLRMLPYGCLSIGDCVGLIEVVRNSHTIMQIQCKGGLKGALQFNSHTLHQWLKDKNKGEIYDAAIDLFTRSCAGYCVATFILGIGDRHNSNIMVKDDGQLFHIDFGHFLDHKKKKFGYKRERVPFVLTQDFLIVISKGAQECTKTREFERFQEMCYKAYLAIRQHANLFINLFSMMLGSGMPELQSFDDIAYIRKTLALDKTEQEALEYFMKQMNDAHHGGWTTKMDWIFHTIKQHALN

[13] = biological target: T5, Serine/threonine-protein kinase Chk1 (Homo sapiens, UniProt O14757); experiment: Inhibition of full-length Chk1 in HeLa S3 cells assessed as phosphorylation at Ser345 after 4 hrs; assay type: cell-based
T5 sequence (O14757 whole entry): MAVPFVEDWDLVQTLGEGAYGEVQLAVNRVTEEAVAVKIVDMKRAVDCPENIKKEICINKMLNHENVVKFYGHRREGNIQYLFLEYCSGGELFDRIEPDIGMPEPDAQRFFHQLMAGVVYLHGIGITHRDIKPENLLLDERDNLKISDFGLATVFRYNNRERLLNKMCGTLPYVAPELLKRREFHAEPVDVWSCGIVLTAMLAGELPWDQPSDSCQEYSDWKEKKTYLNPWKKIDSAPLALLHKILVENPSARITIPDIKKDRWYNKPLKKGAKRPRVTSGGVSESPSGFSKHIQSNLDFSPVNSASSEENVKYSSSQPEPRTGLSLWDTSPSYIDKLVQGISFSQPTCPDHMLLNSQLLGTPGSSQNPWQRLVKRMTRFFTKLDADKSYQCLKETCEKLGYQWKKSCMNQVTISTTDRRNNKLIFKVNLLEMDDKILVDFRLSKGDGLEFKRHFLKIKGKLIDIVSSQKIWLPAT
How it was run: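 HeLa S3 cells exposed to 1 µM gemcitabine together with test compound for 4 hr; read-out is Ser345-phosphorylated Chk1.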

[14] = Apparent permeability from apical to basolateral side in human Caco2 cells at 10 uM and pH 7.4; conditions: Caco-2, pH 7.4
Cytochrome P450 2C9 [15] = biological target: T6, Cytochrome P450 2C9 (Homo sapiens, UniProt P11712); experiment: Inhibition of CYP2C9 (unknown origin); assay type: ADME
T6 sequence (P11712 whole entry): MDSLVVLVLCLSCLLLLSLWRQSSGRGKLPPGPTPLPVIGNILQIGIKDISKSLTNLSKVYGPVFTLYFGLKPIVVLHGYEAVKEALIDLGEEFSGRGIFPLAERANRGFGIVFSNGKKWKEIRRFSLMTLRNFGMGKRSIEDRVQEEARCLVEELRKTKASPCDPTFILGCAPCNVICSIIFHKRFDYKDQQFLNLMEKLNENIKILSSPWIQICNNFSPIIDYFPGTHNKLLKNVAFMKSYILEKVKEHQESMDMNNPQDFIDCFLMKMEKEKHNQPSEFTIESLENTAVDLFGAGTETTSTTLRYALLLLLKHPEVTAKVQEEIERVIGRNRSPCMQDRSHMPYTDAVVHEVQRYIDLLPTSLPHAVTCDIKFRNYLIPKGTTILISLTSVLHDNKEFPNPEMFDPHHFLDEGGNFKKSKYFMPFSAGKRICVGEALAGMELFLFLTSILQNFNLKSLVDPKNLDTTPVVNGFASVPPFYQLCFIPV

Cytochrome P450 2D6 [16] = biological target: T1, Cytochrome P450 2D6; experiment: Inhibition of CYP2D6 (unknown origin); assay type: ADME
[17] = biological target: T7, Serine-protein kinase ATM (Homo sapiens, UniProt Q13315); experiment: Inhibition of ATM (unknown origin) at 2 uM
Cytochrome P450 2C9 [18] = biological target: T6, Cytochrome P450 2C9; experiment: Time dependent inhibition of CYP2C9 in human liver microsomes; assay type: ADME; conditions: TDE = time-dependent effect
[19] = biological target: T8, Phosphatidylinositol 4,5-bisphosphate 3-kinase catalytic subunit delta isoform (Homo sapiens) (UniProt O00329); experiment: Inhibition of PI3Kdelta (unknown origin) at <8 uM
T8 sequence (whole entry): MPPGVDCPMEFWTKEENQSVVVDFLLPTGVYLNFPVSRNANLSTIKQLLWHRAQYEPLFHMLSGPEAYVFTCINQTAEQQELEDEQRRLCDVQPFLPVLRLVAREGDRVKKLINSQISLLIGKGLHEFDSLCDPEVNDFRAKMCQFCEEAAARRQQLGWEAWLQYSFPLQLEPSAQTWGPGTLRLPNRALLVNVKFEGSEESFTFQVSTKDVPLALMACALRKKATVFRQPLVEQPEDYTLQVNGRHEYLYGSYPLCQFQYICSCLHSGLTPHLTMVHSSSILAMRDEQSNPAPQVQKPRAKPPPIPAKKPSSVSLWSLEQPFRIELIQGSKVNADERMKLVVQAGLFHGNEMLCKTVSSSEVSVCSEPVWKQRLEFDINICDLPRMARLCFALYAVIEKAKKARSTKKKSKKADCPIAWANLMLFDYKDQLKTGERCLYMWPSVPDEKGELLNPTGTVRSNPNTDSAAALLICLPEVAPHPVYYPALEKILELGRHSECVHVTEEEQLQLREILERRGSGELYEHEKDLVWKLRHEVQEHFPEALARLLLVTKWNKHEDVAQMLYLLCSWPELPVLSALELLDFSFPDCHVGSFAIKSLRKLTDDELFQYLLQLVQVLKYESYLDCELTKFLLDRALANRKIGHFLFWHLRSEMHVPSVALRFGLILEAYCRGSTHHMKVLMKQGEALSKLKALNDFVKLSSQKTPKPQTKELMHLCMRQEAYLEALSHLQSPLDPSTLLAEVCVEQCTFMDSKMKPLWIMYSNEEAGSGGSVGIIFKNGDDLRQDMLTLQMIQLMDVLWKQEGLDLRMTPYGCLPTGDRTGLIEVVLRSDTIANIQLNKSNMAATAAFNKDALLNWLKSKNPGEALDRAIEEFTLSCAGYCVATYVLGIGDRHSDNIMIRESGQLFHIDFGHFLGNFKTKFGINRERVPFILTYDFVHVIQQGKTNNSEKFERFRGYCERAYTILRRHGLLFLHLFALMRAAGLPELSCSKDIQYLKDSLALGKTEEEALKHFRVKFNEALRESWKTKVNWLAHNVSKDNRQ

[20] = Intrinsic clearance in rat liver microsomes; assay type: ADME; conditions: read-out: CLH
How it was run: (§1)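 Liver microsomes from mouse, rat or human; intrinsic clearance scaled to hepatic blood flow.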

[21] = biological target: T4, Phosphatidylinositol 4,5-bisphosphate 3-kinase catalytic subunit alpha isoform; experiment: Inhibition of PI3Kalpha (unknown origin)
[22] = Oral bioavailability in Sprague-Dawley rat at 5 mg/kg; assay type: ADME, organism-based; conditions: in vivo
[23] = Intrinsic clearance in human liver microsomes; assay type: ADME; conditions: read-out: CLH; how it was run: as §1
[24] = Intrinsic clearance in mouse liver microsomes; assay type: ADME; conditions: read-out: CLH; how it was run: as §1
[25] = Volume of distribution at steady state in Sprague-Dawley rat at 2.5 mg/kg, iv and 5 mg/kg, po; assay type: ADME, organism-based; conditions: in vivo, read-out: Vdss
[26] = biological target: Voltage-gated inwardly rectifying potassium channel KCNH2 (Homo sapiens, UniProt Q12809); experiment: Inhibition of human ERG channel by dofetilide binding assay
[27] = Growth inhibition of human HT144 cells after 72 hrs by Cell Titer Glow assay; assay type: functional, cell-based; conditions: HT-144, 72 h
How it was run: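 Cell Titer Glo viability read-out after 72 hr continuous compound exposure.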

[28] = biological target: T3, DNA-dependent protein kinase catalytic subunit; experiment: Inhibition of DNAPK (unknown origin)
[29] = Half life in Sprague-Dawley rat at 2.5 mg/kg, iv and 2.5 mg/kg, po; conditions: in vivo
[30] = biological target: T7, Serine-protein kinase ATM; experiment: Inhibition of ATM (unknown origin)

SMILES | IC50 [1] [nM] | solubility thermodynamic [7] [µM] | Papp B→A at 10 µM [9] [×10⁻⁶ cm/s] | clearance [10] [mL/min/kg] | Papp A→B at 10 µM [14] [×10⁻⁶ cm/s] | IC50 [21] [nM] | bioavailability [22] [%] | other results
O=C(NC1CC1)c1cn2c(N3CCOCC3)nc(-c3cccc4[nH]ccc34)cc2n1 | 39 |  |  |  |  |  |  | 
C[C@@H]1COCCN1c1nc(-c2cncc3[nH]ccc23)cc2c1ncn2[C@@H](C)S(C)(=O)=O | 0.2 | > 770 | 37 | 114 | 2 |  |  | inhibition (INH) (Cytochrome P450 2D6 [2]): tde; inhibition [3]: inactive; inhibition [4]: inactive; inhibition (INH) (Cytochrome P450 1A2 [5]): tde; IC50 (Cytochrome P450 1A2 [6]): > 40000 nM; IC50 [8]: > 4600 nM; IC50 (Cytochrome P450 3A4): > 40000 nM; inhibition [11]: inactive; inhibition [12]: inactive; IC50 [13]: 80 nM; IC50 (Cytochrome P450 2C9 [15]): > 40000 nM; IC50 (Cytochrome P450 2D6 [16]): > 40000 nM; inhibition [17]: inactive; inhibition (INH) (Cytochrome P450 2C9 [18]): tde; inhibition [19]: inactive
CS(=O)(=O)Cn1cnc2c(N3CCOCC3)nc(-c3cccc4[nH]ccc34)cc21 | 5 | 193 (≈ 79.4 µg/mL) | 58 | 14 | 14 | > 10000 | 96 | CLint scaled [20]: 30 mL/min/kg; EC50 [13]: 3300 nM; CLint scaled [23]: 6 mL/min/kg; CLint scaled [24]: 31 mL/min/kg
c1cc(-c2cc3nccn3c(N3CCOCC3)n2)c2cc[nH]c2c1 | 96 | 56 (≈ 17.9 µg/mL) |  |  |  | > 10000 |  | 
C[C@@H]1COCCN1c1nc(-c2cccc3[nH]ccc23)cc2nccn12 | 95 |  |  |  |  | > 10000 |  | 
C[C@@H]1COCCN1c1nc(-c2cnc(N)nc2)cc2c1ncn2CS(C)(=O)=O | 6 |  |  |  |  |  |  | 
C[C@@H]1COCCN1c1nc(-c2c(F)ncc3[nH]ccc23)cc2c1ncn2C | 0.1 | > 2300 | 38 | 20 | 38 |  | 66 | Vd [25]: 1.2 L/kg; IC50 [13]: 96 nM
C[C@@H]1COCCN1c1nc(-c2nncc3[nH]ccc23)cc2c1ncn2C | 0.5 | > 2400 | 38 | 34 | 3.6 |  | 7.5 | IC50 [26]: > 30000 nM; IC50 (Cytochrome P450 1A2 [6]): > 24000 nM; IC50 [8]: > 13000 nM; IC50 [27]: 350 nM; IC50 [28]: > 25000 nM; IC50 (Cytochrome P450 3A4): > 24000 nM; Vd [25]: 1.8 L/kg; IC50 (Cytochrome P450 2C9 [15]): > 24000 nM; IC50 (Cytochrome P450 2D6 [16]): > 24000 nM; half-life [29]: 2 h; IC50 [30]: 15000 nM
CS(=O)(=O)Cn1cnc2c(N3C4CCC3COC4)nc(-c3cnc(N)nc3)cc21 | 190 |  |  |  |  |  |  | 
C[C@@H]1COCCN1c1nc(-c2cccc3[nH]ccc23)cc2c1ncn2CS(C)(=O)=O | 1 |  |  |  |  |  |  | EC50 [13]: 570 nM
c1cc(-c2cc3c(ncn3CC3CC3)c(N3CCOCC3)n2)c2cc[nH]c2c1 | 26 |  |  |  |  | > 10000 |  | 
C[C@@H]1COCCN1c1nc(-c2cncc3[nH]ccc23)cc2c1ncn2C |  |  |  | 49 |  |  | 18 | IC50 [8]: 7500 nM; Vd [25]: 2.3 L/kg; IC50 [13]: 84 nM
CS(=O)(=O)Cn1cnc2c(N3C4CCC3COC4)nc(-c3cncc4[nH]ccc34)cc21 | 34 |  |  |  |  |  |  | 
